The target of assay [1] is Mitogen-activated protein kinase; ERK1/ERK2 (Homo sapiens) (UniProt P27361+P28482). The experiment in a line: Inhibition of ERK1/2 phosphorylation in human HepG2 cells incubated for 48 hrs by Western blot analysis. It counts as cell-based. In a few lines:
(§1)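 HepG2 treated 48 h with 0, 1.6 or 3.2 µM; lysates run on 12.5% SDS-PAGE, PVDF transfer, primary antibodies (AKT, p-AKT, ERK1/2, p-ERK1/2; 1:1000) overnight at 4 °C, HRP secondaries 1 h, chemiluminescence. Phosphorylation quantified relative to untreated control set to 1; SD, n = 3.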
A general note: In western blotting, separated proteins are transferred to a membrane and probed.

Assay [2] relates to Bel-7402. Briefly: Induction of cell cycle arrest in human Bel-7402 cells assessed as accumulation at G2/M phase at 0.8 uM incubated for 48 hrs by flow cytometry (reference value: 25.20%). It counts as functional. On the technique in general: A flow cytometer gives signals particle by particle.
In assay [3] the test system is HCT-116. The experiment in a line: Cytotoxicity against human HCT116 cells assessed as inhibition of proliferation incubated for 72 hrs by MTT assay. It is filed as functional, cell-based. Conditions: HCT-116, 72 h. In a few lines: (§2)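 Cells plated at 3×10³/well, grown overnight in DMEM + 10% FBS, then exposed to compounds (DMSO stocks; 0.1% DMSO negative control) for 72 h at 37 °C. MTT (5 mg/mL in PBS, added at 10%) for 4 h, formazan dissolved in DMSO, A570 read. Inhibition = (Ac−As)/(Ac−Ab)×100; IC50 by calculator; ≥3 independent repeats.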
A general note: Tetrazolium dyes change colour on reduction, which living cells bring about.

Assay [4] has as its system HepG2. Briefly: Cytotoxicity against human HepG2 cells assessed as inhibition rate at 2.5 uM incubated for 72 hrs by MTT assay relative to control. It is filed as functional. In outline:
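HepG2 exposed to each compound at 2.5 µM-range single concentration for 72 h at 37 °C after overnight attachment in DMEM + 10% FBS; 0.1% DMSO control. MTT 4 h, DMSO solubilisation, A570; inhibition rate = (Ac−As)/(Ac−Ab)×100.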

The subject of assay [5] is Bel-7402. The experiment in a line: Induction of cell cycle arrest in human Bel-7402 cells assessed as accumulation at S phase at 3.2 uM incubated for 48 hrs by flow cytometry (reference value: 28.48%). It is filed as functional.
The target of assay [6] is T1, Serine/threonine-protein kinase AKT (Homo sapiens) (UniProt P31751+Q9Y243+P31749). Briefly: Inhibition of Akt phosphorylation in human HepG2 cells incubated for 48 hrs by Western blot analysis. To be noted: dose 1.6-3.2 µM. It counts as cell-based. In a few lines: as §1
T1 sequence (P31749 whole entry, looked up): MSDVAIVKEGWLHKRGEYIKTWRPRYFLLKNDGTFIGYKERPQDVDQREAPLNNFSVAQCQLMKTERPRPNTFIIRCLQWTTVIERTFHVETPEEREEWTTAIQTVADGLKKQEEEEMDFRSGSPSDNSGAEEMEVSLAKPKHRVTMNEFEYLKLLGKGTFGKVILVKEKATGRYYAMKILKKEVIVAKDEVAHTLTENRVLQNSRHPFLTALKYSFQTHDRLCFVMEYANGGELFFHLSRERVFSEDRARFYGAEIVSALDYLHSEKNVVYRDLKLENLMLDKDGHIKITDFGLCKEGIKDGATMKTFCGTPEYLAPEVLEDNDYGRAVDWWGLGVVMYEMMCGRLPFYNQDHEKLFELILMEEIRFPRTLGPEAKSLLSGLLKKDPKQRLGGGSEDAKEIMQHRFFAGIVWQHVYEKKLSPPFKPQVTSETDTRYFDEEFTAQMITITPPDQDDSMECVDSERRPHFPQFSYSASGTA
T1 sequence (P31751 whole entry, looked up): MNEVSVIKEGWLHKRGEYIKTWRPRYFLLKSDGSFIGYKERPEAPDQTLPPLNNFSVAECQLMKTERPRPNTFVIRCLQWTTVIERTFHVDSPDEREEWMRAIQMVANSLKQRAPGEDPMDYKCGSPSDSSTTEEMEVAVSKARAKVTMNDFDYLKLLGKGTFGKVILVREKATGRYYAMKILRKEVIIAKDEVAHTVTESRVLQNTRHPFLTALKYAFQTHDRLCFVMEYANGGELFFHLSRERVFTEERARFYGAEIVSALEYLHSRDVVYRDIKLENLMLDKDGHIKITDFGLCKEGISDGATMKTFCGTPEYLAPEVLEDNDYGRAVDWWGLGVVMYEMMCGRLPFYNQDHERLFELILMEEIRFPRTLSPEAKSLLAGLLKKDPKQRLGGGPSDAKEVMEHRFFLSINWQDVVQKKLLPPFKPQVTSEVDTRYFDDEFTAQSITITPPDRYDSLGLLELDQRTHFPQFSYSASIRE
T1 sequence (Q9Y243 whole entry, looked up): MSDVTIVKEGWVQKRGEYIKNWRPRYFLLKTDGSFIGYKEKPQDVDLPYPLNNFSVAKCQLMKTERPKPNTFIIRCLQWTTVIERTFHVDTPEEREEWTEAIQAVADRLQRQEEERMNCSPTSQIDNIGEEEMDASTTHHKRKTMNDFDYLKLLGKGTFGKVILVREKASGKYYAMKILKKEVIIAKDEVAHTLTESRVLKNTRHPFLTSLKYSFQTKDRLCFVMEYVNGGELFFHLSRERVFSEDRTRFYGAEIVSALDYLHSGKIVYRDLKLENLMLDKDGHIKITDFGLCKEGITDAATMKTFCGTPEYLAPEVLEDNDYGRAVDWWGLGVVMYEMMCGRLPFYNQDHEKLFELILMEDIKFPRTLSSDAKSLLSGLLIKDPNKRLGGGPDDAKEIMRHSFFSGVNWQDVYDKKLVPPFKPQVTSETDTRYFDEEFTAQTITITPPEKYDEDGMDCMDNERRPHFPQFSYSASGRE
The test system of assay [7] is HepG2. The experiment in a line: Induction of apoptosis in human HepG2 cells assessed as live cells at 1.6 uM incubated for 48 hrs by Annexin V and dead cell assay kit (reference value: 93.90%). It counts as functional. In a few lines: (§3)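 HepG2 cells were grown in DMEM and exposed to 0, 0.8, 1.6 or 3.2 µM test agent or DMSO vehicle for 48 h. Apoptosis was then read on a Muse cell analyzer using an Annexin V & Dead Cell kit, which separates live, early apoptotic, late apoptotic and dead populations. The figure legend gives n = 3 with SEM.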

Assay [8] has as its system U-251. Briefly: Cytotoxicity against human U251 cells assessed as inhibition of proliferation incubated for 72 hrs by MTT assay. It counts as functional, cell-based. To be noted: U-251, 72 h. In a few lines:
as §2

For assay [9], the system named is HepG2. The experiment in a line: Induction of apoptosis in human HepG2 cells assessed as dead cells at 3.2 uM incubated for 48 hrs by Annexin V and dead cell assay kit (reference value: 0.55%). It counts as functional. In a few lines:
as §3

Assay [10] has as its system Bel-7402. The experiment in a line: Induction of cell cycle arrest in human Bel-7402 cells assessed as accumulation at G1 phase at 1.6 uM incubated for 48 hrs by flow cytometry (reference value: 46.32%). It is filed as functional.
The test system of assay [11] is NCI-H1299. The experiment in a line: Cytotoxicity against human NCI-H1299 cells assessed as inhibition of proliferation incubated for 72 hrs by MTT assay. To be noted: NCI-H1299, 72 h. It is filed as functional, cell-based. In outline:
as §2

Assay [12] has as its target T1, Serine/threonine-protein kinase AKT (Homo sapiens). Briefly: Inhibition of Akt phosphorylation in human Bel-7402 cells incubated for 48 hrs by Western blot analysis. It is filed as cell-based. In outline:
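Bel-7402 exposed for 48 h to 0, 1.6 or 3.2 µM; cell extracts on 12.5% SDS-PAGE, transferred to PVDF, probed overnight at 4 °C with AKT, p-AKT, ERK1/2, p-ERK1/2 antibodies (1:1000), HRP secondary 1 h, chemiluminescent detection. Band levels normalised to control = 1; SD, n = 3.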

For assay [13], the system named is HepG2. Briefly: Induction of cell cycle arrest in human HepG2 cells assessed as accumulation at G1 phase at 1.6 uM incubated for 48 hrs by flow cytometry (reference value: 46.88%). It counts as functional.
Assay [14] has as its system HepG2. The experiment in a line: Induction of apoptosis in human HepG2 cells assessed as live cells at 3.2 uM incubated for 48 hrs by Annexin V and dead cell assay kit (reference value: 93.90%). It is filed as functional. In outline: as §3
The subject of assay [15] is HepG2. The experiment in a line: Induction of apoptosis in human HepG2 cells assessed as late apoptotic cells at 0.8 uM incubated for 48 hrs by Annexin V and dead cell assay kit (reference value: 1%). It is filed as functional. In outline: as §3
The subject of assay [16] is HepG2. The experiment in a line: Induction of cell cycle arrest in human HepG2 cells assessed as accumulation at S phase at 1.6 uM incubated for 48 hrs by flow cytometry (reference value: 28.23%). It counts as functional. In outline:
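HepG2 treated 48 h with 0, 0.8 or 1.6 µM (DMSO control); phase distribution by flow cytometry using a cell cycle and apoptosis kit; mean with SD, n = 3.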

For assay [17], the system named is Bel-7402. The experiment in a line: Induction of cell cycle arrest in human Bel-7402 cells assessed as accumulation at G2/M phase at 3.2 uM incubated for 48 hrs by flow cytometry (reference value: 25.20%). It is filed as functional.
Assay [18] concerns A549. Briefly: Cytotoxicity against human A549 cells assessed as inhibition of proliferation incubated for 72 hrs by MTT assay. Conditions: A549, 72 h. It is filed as functional, cell-based. In a few lines: as §2
The subject of assay [19] is Bel-7402. Briefly: Induction of cell cycle arrest in human Bel-7402 cells assessed as accumulation at G1 phase at 3.2 uM incubated for 48 hrs by flow cytometry (reference value: 46.32%). It counts as functional.
Assay [20] deals with HepG2. The experiment in a line: Induction of apoptosis in human HepG2 cells assessed as early apoptotic cells at 3.2 uM incubated for 48 hrs by Annexin V and dead cell assay kit (reference value: 4.55%). It is filed as functional. In outline:
as §3

For assay [21], the system named is HepG2. The experiment in a line: Cytotoxicity against human HepG2 cells assessed as inhibition of proliferation incubated for 72 hrs by MTT assay. To be noted: HepG2, 72 h. It is filed as functional, cell-based. In a few lines:
as §2

The test system of assay [22] is HepG2. The experiment in a line: Induction of apoptosis in human HepG2 cells assessed as late apoptotic cells at 3.2 uM incubated for 48 hrs by Annexin V and dead cell assay kit (reference value: 1%). It counts as functional. In outline: as §3
Assay [23] relates to HepG2. The experiment in a line: Antitumor activity against human HepG2 cells xenografted in BALB/c mouse assessed as tumor growth inhibition at 4 mg/kg, ip relative to control. It counts as functional. To be noted: read-out: TGI. In a few lines:
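Female BALB/c nude mice (14–17 g) given HepG2 s.c. (1×10⁶/mouse); at 100–200 mm³ tumours, randomised to 3 groups of 5. Daily i.p. dosing at 4 or 8 mg/kg for 20 days; vehicle 15% N-methylpyrrolidone/25% Solutol HS-15/60% saline. Caliper volume twice weekly, TV = width² × length/2; inhibition from volume change versus vehicle group.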

pIC50: −log10 of the molar value.

Sequence of Mitogen-activated protein kinase; ERK1/ERK2 (Homo sapiens) (P27361 whole entry, looked up): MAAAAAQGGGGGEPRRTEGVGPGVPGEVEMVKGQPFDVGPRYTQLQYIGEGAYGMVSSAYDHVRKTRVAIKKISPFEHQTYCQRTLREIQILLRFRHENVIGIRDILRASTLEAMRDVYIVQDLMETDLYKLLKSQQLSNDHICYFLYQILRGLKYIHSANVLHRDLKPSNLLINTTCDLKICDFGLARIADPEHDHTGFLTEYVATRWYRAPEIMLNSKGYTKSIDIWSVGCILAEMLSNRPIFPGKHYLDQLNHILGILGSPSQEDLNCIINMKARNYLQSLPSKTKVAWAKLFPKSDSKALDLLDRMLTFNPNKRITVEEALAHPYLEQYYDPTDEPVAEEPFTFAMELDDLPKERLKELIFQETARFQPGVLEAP
Sequence of Mitogen-activated protein kinase; ERK1/ERK2 (Homo sapiens) (P28482 whole entry, looked up): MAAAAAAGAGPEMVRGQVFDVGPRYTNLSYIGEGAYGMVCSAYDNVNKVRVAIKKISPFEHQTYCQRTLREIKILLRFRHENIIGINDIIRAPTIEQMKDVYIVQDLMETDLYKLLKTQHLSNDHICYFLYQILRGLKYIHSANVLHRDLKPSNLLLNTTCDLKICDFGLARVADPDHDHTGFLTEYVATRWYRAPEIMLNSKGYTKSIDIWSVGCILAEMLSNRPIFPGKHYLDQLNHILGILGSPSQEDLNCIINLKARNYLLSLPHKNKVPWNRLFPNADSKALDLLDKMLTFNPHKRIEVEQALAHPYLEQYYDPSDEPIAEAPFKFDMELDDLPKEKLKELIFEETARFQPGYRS

Take `COc1cc(C(=O)c2nc3ccccc3c(=O)[nH]2)cc(OC)c1OC`: the inhibition result in assay [1], in [6] and in assay [12] was “Dose-Dependent Effect” each time. Besides, the Activity in assay [2] is given as 27.69%; in [5], 32.14%; in [7], 80.65%; in [9], 0.55%; in [10], 33.07%; in [13] it was 29.17%. In addition, the Activity is reported as 53.2% in [14]; 2% in assay [15]; 35.65% in [16]; 41.71% in assay [17]; 26.15% in assay [19]; 22.1% in assay [20]. Also, the Activity in assay [22] is given as 24.15%. In addition, the pIC50 (commonly the IC50 on a negative log10 scale, so that one unit is a factor of ten) is 5.26 in assay [3]; 5.26 in [8]; 4.86 in assay [11]; 5.41 in assay [18]; 5.91 in assay [21]. Further, in assay [4], the inhibition (as a rule, the drop in the measured response relative to a control, in per cent) at 2.5 µM was found to be 73%. In addition, the inhibition in vivo at 4 mg/kg in assay [23] was found to be 19.1%.

For the origin of these results see ChEMBL document CHEMBL4842335, “Discovery of penipanoid C-inspired 2-(3,4,5-trimethoxybenzoyl)quinazolin-4(3H)-one derivatives as potential anticancer agents by inhibiting cell proliferation and inducing apoptosis in hepatocellular carcinoma cells” (Eur J Med Chem, 2021).
